Source: ChEMBL document CHEMBL5120972, “Small-Molecule Inhibitors of the MLL1 CXXC Domain, an Epigenetic Reader of DNA Methylation” (ACS Med Chem Lett, 2022)
Activity calls are given as the source filed them. The calls are words filed in the database; no cut-off is given here.

Test system: MV4-11
Experiment: Anti-proliferative activity against human MV4-11 cells harboring MLL fusion protein assessed as inhibition of cell viability upto 120 uM for 72 hrs by MTT assay
Type: functional, cell-based
Method in brief: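 MV4-11 MLL-fusion leukemia cells are exposed to compound across a concentration range for 72 h. Growth is read out by MTT assay, with three replicates.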

Row | SMILES | Activity
1 | C=CC(=O)N1CCC(C(=O)OCC)(c2ccccc2)CC1 | Active

Molecular target: Histone-lysine N-methyltransferase 2A (Homo sapiens, UniProt Q03164)
Sequence (Q03164 1-2718 limits assumed): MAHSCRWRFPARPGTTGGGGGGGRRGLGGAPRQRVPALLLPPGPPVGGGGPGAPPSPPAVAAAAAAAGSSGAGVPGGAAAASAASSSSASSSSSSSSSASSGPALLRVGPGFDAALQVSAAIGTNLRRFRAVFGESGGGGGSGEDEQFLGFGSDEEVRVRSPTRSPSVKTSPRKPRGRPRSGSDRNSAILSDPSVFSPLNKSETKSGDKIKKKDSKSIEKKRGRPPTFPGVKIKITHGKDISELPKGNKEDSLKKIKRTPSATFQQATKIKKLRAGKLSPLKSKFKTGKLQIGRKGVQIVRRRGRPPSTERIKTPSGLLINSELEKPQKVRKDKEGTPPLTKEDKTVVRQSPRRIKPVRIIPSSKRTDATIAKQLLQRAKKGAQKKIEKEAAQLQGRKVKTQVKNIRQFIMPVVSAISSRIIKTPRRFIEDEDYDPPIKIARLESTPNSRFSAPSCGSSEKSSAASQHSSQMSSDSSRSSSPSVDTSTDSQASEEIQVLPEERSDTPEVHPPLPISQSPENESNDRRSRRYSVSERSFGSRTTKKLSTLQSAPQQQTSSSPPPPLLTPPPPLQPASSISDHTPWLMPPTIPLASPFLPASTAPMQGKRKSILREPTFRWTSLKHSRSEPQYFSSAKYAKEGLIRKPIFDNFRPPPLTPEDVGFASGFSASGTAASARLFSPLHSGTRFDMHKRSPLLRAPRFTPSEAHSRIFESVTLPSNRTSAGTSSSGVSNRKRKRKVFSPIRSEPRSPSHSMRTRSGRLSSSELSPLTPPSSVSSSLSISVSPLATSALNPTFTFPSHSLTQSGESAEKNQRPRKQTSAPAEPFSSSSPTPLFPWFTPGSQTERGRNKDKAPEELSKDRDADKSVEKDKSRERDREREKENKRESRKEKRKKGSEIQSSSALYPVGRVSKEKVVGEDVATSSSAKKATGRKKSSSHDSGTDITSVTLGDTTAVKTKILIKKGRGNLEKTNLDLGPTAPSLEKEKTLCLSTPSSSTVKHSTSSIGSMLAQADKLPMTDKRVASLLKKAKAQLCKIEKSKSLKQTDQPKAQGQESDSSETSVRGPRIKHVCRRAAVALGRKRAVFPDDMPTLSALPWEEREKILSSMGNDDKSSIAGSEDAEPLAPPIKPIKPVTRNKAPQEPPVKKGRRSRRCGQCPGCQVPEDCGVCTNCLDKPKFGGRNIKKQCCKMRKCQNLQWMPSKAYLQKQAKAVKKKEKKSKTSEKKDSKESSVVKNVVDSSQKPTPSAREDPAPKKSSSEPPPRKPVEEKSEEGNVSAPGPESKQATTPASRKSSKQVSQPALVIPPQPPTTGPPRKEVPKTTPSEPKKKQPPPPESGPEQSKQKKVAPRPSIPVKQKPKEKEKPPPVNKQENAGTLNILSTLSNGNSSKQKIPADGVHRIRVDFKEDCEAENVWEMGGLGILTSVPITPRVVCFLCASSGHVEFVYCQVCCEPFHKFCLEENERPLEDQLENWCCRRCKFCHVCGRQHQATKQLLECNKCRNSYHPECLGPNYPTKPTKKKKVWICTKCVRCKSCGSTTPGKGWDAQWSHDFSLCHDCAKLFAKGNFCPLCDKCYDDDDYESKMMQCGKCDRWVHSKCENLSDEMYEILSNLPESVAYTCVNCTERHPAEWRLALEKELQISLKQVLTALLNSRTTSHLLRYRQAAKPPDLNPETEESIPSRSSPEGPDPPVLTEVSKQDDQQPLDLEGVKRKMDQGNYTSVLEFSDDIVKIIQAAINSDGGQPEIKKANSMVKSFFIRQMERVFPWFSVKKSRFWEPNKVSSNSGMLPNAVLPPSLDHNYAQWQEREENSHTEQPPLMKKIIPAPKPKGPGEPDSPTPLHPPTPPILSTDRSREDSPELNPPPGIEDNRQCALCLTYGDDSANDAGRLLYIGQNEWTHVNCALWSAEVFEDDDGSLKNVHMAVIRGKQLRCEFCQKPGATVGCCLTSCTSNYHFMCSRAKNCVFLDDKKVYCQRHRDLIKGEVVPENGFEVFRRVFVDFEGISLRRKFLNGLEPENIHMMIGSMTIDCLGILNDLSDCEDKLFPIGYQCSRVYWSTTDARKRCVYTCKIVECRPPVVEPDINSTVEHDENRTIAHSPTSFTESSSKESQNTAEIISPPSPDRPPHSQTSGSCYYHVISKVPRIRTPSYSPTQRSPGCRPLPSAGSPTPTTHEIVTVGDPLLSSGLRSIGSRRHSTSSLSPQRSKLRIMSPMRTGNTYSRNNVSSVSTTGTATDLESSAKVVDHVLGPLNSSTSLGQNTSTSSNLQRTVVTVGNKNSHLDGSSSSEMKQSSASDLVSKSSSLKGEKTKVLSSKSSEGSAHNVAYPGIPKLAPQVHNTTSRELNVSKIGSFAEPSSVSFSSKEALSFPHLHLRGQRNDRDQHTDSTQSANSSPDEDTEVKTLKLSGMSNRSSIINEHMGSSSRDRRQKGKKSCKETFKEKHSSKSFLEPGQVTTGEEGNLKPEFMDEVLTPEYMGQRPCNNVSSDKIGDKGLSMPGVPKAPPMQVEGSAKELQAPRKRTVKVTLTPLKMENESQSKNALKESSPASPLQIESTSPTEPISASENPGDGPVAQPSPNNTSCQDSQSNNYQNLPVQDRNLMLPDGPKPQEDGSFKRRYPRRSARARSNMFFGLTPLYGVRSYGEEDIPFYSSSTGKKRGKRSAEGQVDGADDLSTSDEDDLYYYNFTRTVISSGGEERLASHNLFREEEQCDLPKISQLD
Sequence (Q03164 2719-3969 limits assumed): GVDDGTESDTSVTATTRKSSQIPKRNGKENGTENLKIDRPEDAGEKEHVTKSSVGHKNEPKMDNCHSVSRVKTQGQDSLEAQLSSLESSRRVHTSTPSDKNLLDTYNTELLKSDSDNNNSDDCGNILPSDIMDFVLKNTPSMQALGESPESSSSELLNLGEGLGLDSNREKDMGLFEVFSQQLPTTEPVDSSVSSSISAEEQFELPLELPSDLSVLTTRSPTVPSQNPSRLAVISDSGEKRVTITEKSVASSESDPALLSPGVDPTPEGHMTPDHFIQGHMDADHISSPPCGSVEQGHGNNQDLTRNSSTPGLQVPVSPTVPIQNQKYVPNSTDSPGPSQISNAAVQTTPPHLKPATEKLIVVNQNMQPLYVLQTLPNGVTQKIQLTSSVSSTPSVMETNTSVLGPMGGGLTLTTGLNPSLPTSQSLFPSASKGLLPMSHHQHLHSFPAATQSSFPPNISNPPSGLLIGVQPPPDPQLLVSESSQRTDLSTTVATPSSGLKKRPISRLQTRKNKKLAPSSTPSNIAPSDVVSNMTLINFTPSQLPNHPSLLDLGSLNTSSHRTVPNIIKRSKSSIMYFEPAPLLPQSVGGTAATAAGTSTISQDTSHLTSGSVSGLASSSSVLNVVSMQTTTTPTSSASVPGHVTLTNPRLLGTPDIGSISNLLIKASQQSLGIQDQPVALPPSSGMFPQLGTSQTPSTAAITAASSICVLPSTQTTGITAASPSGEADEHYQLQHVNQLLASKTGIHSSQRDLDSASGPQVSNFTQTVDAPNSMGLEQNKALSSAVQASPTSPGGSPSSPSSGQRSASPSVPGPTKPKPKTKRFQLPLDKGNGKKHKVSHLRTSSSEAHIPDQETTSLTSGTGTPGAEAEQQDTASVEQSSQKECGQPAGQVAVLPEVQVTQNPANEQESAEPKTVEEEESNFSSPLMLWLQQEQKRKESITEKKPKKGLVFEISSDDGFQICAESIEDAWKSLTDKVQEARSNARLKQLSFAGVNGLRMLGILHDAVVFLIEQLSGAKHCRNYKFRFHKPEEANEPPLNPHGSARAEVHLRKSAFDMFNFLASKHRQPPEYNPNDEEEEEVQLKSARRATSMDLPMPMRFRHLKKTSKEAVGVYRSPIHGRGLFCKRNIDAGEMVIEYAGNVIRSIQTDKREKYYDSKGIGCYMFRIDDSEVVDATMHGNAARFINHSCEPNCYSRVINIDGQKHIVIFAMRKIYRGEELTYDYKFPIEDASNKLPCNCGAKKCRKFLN
Experiment: Inhibition of GST-tagged human MLL1 (1147 to 1203 residues) expressed in Escherichia coli BL21 cells incubated for 30 mins by fluorescence polarization assay
Method in brief: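 Competition fluorescence polarization assay. CXXC domain protein is held at 2× its own KD. All domains are expressed and purified by the same method. Standard deviations come from three separate measurements.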

Row | SMILES | IC50
2 | C=CC(=O)N1CCC(C(=O)NS(=O)(=O)CC)(c2ccccc2)CC1 | 114 µM
3 | C=CC(=O)N1CCC(C(=O)NS(=O)(=O)c2ccc(C)cc2)(c2ccccc2)CC1 | 136 µM
4 | C=CC(=O)N1CCC(C(=O)NS(=O)(=O)c2ccc(Cl)cc2)(c2ccccc2)CC1 | 153 µM
5 | C=CC(=O)N1CCC(C(=O)O)(c2ccc(C)cc2)CC1 | 495 µM
6 | C=CC(=O)N1CCC(C(=O)O)(c2cccc(OCC)c2)CC1 | 51 µM
7 | C=CC(=O)N1CCC(C(=O)O)(c2ccc(N(C)C)cc2)CC1 | 827 µM
8 | C=CC(=O)N1CCC(C(=O)NS(=O)(=O)c2ccc(F)cc2)(c2ccccc2)CC1 | 74 µM
9 | C=CC(=O)N1CCC(C(=O)NS(=O)(=O)c2ccc(OC)cc2)(c2ccccc2)CC1 | 76 µM
